Results on four molecules are retold here after ChEMBL document CHEMBL1138683 (J Med Chem, 2004).

SMILES strings stand for the structures.

The nature of data set [1]: Anti convulsant activity administered intra peritoneally to mouse for toxicity at 4 hr with dose of 30 mg/kg; 0/2= No of animals exhibiting toxicity /No of animals tested. In kind it is organism-based. Set-up: dose 30 mg/kg. Particulars: in vivo, ip.
A short description of data set [2]: Anti convulsant activity administered intra peritoneally to mouse for toxicity at 4 hr with dose of 100 mg/kg; 0/4= No of animals exhibiting toxicity /No of animals tested. Format: organism-based. Set-up: dose 100 mg/kg. Conditions: in vivo, ip.
Data set [3] in a line: Anti convulsant activity administered intra peritoneally to mouse for toxicity at 4 hr with dose of 300 mg/kg; 1/2= No of animals exhibiting toxicity /No of animals tested. In kind it is organism-based. Further details: dose 300 mg/kg. Conditions: in vivo, ip.
Data set [4] can be described thus: Anti convulsant activity administered intra peritoneally to mouse for toxicity at 0.5 hr with dose of 30 mg/kg; 0/4= No of animals exhibiting toxicity /No of animals tested. Format: organism-based. Further details: dose 30 mg/kg. Particulars: in vivo, ip.
The nature of data set [5]: Anti convulsant activity administered intra peritoneally to mouse for toxicity at 0.5 hr with dose of 100 mg/kg; 0/8= No of animals exhibiting toxicity /No of animals tested. Particulars: in vivo, ip. In kind it is organism-based. Set-up: dose 100 mg/kg.
Data set [6] can be described thus: Anti convulsant activity administered intra peritoneally to mouse for toxicity at 0.5 hr with dose of 300 mg/kg; 4/4= No of animals exhibiting toxicity /No of animals tested. In kind it is organism-based. Further details: dose 300 mg/kg. Conditions: in vivo, ip.
The test system of data set [7] is Mus musculus. Briefly: Anti convulsant activity administered intra peritoneally to mouse at maximal electroshock test at 4 hr after the drug administered with dose of 30 mg/kg; 0/1= No of animals protected /No of animals tested. In kind it is functional. (Protection in the maximal electroshock model is a classic sign of anticonvulsant action.)
For data set [8], the system named is Mus musculus. Briefly: Anti convulsant activity administered intra peritoneally to mouse at maximal electroshock test at 4 hr after the drug administered with dose of 100 mg/kg; 0/3= No of animals protected /No of animals tested. In kind it is functional.
Data set [9] concerns Mus musculus. The data set can be described thus: Anti convulsant activity administered intra peritoneally to mouse at maximal electroshock test at 4 hr after the drug administered with dose of 300 mg/kg; 0/1= No of animals protected /No of animals tested. In kind it is functional.
In data set [10] the test system is Mus musculus. Briefly: Anti convulsant activity administered intra peritoneally to mouse at maximal electroshock test at 0.5 h after the drug administered with dose of 30 mg/kg; 0/1= No of animals protected /No of animals tested. Format: functional.
Data set [11] relates to Mus musculus. Briefly: Anti convulsant activity administered intra peritoneally to mouse for subcutaneous metrazol test at 4 hr after the drug administered with dose of 30 mg/kg; 0/1= No of animals protected /No of animals tested. Conditions: route intraperitoneal. In kind it is functional.
In data set [12] the test system is Mus musculus. Briefly: Anti convulsant activity administered intra peritoneally to mouse at maximal electroshock test at 0.5 hr after the drug administered with dose of 100 mg/kg; 0/3= No of animals protected /No of animals tested. Format: functional.
The subject of data set [13] is Mus musculus. Briefly: Anti convulsant activity administered intra peritoneally to mouse at maximal electroshock test at 0.5 hr after the drug administered with dose of 300 mg/kg; 1/1= No of animals protected /No of animals tested. In kind it is functional.
The subject of data set [14] is Mus musculus. The data set can be described thus: Anti convulsant activity administered intra peritoneally to mouse for subcutaneous metrazol test at 4 hr after the drug administered with dose of 100 mg/kg; 0/1= No of animals protected /No of animals tested. In kind it is functional.
In data set [15] the test system is Rattus norvegicus. The data set can be described thus: Anticonvulsant activity after oral administration of 100 mg/kg dose after 30 min in rats; +means 25% of animal protected. In kind it is functional, organism-based. Further details: dose 100 mg/kg. In outline: (§1)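 Oral dosing of rats at a single dose, compound dissolved or suspended in 0.5% methylcellulose. Protection in the MES or scMet test checked 15 min, 30 min, 1 h, 2 h and 4 h after dosing. Scored as 25/50/75/100% of animals protected (+ to ++++), – for none.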

Data set [16] deals with Rattus norvegicus. The data set can be described thus: Anticonvulsant activity after oral administration of 50 mg/kg dose after 30 min in rats; ++ means 50% of animals protected. Set-up: dose 50 mg/kg. Format: functional, organism-based. In outline: (§2)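 Rats dosed orally with compound dissolved or suspended in 0.5% methylcellulose (0.04 mL per 10 g body weight). Anticonvulsant protection (MES or scMet) and toxicity scored at 15 min, 30 min, 1 h, 2 h and 4 h after dosing. Graded in steps of 25% of animals protected or showing toxicity.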

For data set [17], the system named is Mus musculus. Briefly: Anti convulsant activity administered intra peritoneally to mouse for subcutaneous metrazol test at 4 hr with dose of 300 mg/kg; 0/1= No of animals protected /No of animals tested. In kind it is functional.
Data set [18] has as its system Mus musculus. The data set can be described thus: Anti convulsant activity administered intra peritoneally to mouse for subcutaneous metrazol test at 0.5 hr with dose of 30 mg/kg; 0/1= No of animals protected /No of animals tested. Format: functional.
Data set [19] has as its system Mus musculus. Briefly: Anti convulsant activity administered intra peritoneally to mouse for subcutaneous metrazol test at 0.5 hr with dose of 100 mg/kg; 0/1= No of animals protected /No of animals tested. In kind it is functional.
In data set [20] the test system is Mus musculus. The data set can be described thus: Anti convulsant activity administered intra peritoneally to mouse for subcutaneous metrazol test at 0.5 h with dose of 300 mg/kg; 0/1= No of animals protected /No of animals tested. Format: functional.
The subject of data set [21] is Rattus norvegicus. Briefly: Anticonvulsant activity administered orally to rat for protective index of subcutaneous metrazol test. In kind it is functional.
Data set [22] has as its system Mus musculus. Briefly: Anticonvulsant activity administered intra peritoneally to mouse for protective index of subcutaneous metrazol test. In kind it is functional.
Data set [23] is described as follows: Anti convulsant activity administered intra peritoneally to mouse for toxicity at 4 hr with dose of 300 mg/kg; 0/2= No of animals exhibiting toxicity /No of animals tested. Format: organism-based. Set-up: dose 300 mg/kg. Particulars: in vivo, ip.
Data set [24] is described as follows: Anti convulsant activity administered intra peritoneally to mouse for toxicity at 0.5 hr with dose of 100 mg/kg; 1/8= No of animals exhibiting toxicity /No of animals tested. Set-up: dose 100 mg/kg. Format: organism-based. Particulars: in vivo, ip.
Data set [25] has as its system Mus musculus. The data set can be described thus: Anti convulsant activity administered intra peritoneally to mouse at maximal electroshock test at 4 hr after the drug administered with dose of 300 mg/kg; 1/1= No of animals protected /No of animals tested. Format: functional.
The test system of data set [26] is Rattus norvegicus. The data set can be described thus: Anticonvulsant activity after oral administration of 50 mg/kg dose after 1 hr in rats;+means 25% of the animals protected. Format: functional, organism-based. Set-up: dose 50 mg/kg. The essentials: as §1
Data set [27] has as its system Rattus norvegicus. Briefly: Anticonvulsant activity after oral administration of 50 mg/kg dose after 2 hr in rats; +++ means 75% of the animal is protected. Format: functional, organism-based. Further details: dose 50 mg/kg. In outline:
as §1

Data set [28] has as its system Rattus norvegicus. The data set can be described thus: Anticonvulsant activity after oral administration of 50 mg/kg dose after 30 min in rats; ++ means 50% of the animal protected. In kind it is functional, organism-based. Further details: dose 50 mg/kg. The essentials: as §2
Data set [29] relates to Rattus norvegicus. The data set can be described thus: Anticonvulsant activity after oral administration of 125 mg/kg dose after 30 min in rats;++ means 50% of the animals protected. Set-up: dose 125 mg/kg. In kind it is functional, organism-based. In outline: as §1
The subject of data set [30] is Rattus norvegicus. The data set can be described thus: Anticonvulsant activity after oral administration of 100 mg/kg dose after 1 hr in rats; + means 25% of the animals protected. Format: functional, organism-based. Set-up: dose 100 mg/kg. In outline: as §1
Data set [31] deals with Rattus norvegicus. Briefly: Anticonvulsant activity after oral administration of 100 mg/kg dose after 2 hr in rats; + means 25% of the animals protected. In kind it is functional, organism-based. Set-up: dose 100 mg/kg. The essentials: as §1
Data set [32] concerns Rattus norvegicus. The data set can be described thus: Anticonvulsant activity after oral administration of 50 mg/kg dose after 4 hr in rats;+ means 25% of the animals protected. Format: functional, organism-based. Set-up: dose 50 mg/kg. In outline:
as §2

The test system of data set [33] is Rattus norvegicus. Briefly: Anticonvulsant activity after oral administration of 50 mg/kg dose after 15 min in rats; ++ means 50% of the animal protected. Further details: dose 50 mg/kg. Format: functional, organism-based. The essentials:
as §1

Data set [34] has as its system Rattus norvegicus. The data set can be described thus: Anticonvulsant activity after oral administration of 50 mg/kg dose after 2 hr in rats; ++ means 50% of the animal is protected. Set-up: dose 50 mg/kg. In kind it is functional, organism-based. The essentials:
as §1

For data set [35], the system named is Rattus norvegicus. Briefly: Anticonvulsant activity after oral administration of 50 mg/kg dose after 30 min in rats; + means 25% of the animal protected. In kind it is functional, organism-based. Further details: dose 50 mg/kg. In outline: as §1
For data set [36], the system named is Rattus norvegicus. Briefly: Anticonvulsant activity after oral administration of 100 mg/kg dose after 15 min in rats;+means 25% of the animals protected. Format: functional, organism-based. Further details: dose 100 mg/kg. The essentials:
as §1

Take `CN(C)C(=O)C1C(C)(C)C1(C)C`: the Toxicity was found to be 0 in data set [1]; 0 in data set [2]; 1 in [3]; 0 in data set [4]; 0 in data set [5]; 4 in [6]. Moreover, the Activity in the data set with Mus musculus [7], in the data set on Mus musculus [8], in the data set on Mus musculus [9], in the data set on Mus musculus [10], in the data set on Mus musculus [11] and with Mus musculus [12] was 0 in each case. The Activity with Mus musculus [13] is given as 1; in the data set with Mus musculus [14], 0; with Rattus norvegicus [15] it was 25% of animal protected; in the data set on Rattus norvegicus [16], 25% of animal protected; with Mus musculus [17], 0; in the data set on Mus musculus [18], 0. The Activity in the data set with Mus musculus [19] and in the data set on Mus musculus [20] was 0 each time.

For `CC1(C)C(C(N)=O)C1(C)C`, the Activity with Rattus norvegicus [21] is given as 7.3; in the data set on Mus musculus [22], 1.7.

As to `CN(C)C(=O)NC(=O)C1C(C)(C)C1(C)C`, the Toxicity in [23] is given as 0; in data set [1] it was 0; in [2], 0; in [4], 0; in data set [24], 1. Also, the Activity with Mus musculus [7] came out at 0; in the data set on Mus musculus [8], 0; in the data set with Mus musculus [25], 1; in the data set with Mus musculus [11], 0; in the data set on Mus musculus [12] it was 0; in the data set with Mus musculus [13] it was 1. The Activity in the data set on Mus musculus [14] was 0; in the data set on Rattus norvegicus [26], 25% of the animals protected; with Rattus norvegicus [27], 25% of the animals protected; in the data set on Rattus norvegicus [28] it was 25% of the animals protected; in the data set with Rattus norvegicus [29], 25% of the animals protected; with Mus musculus [17] it was 0. Moreover, the Activity in the data set on Mus musculus [18], with Mus musculus [19] and in the data set with Mus musculus [20] was 0 each time.

With `CNC(=O)NC(=O)C1C(C)(C)C1(C)C`, the Toxicity in data set [23] is 0; in [1] it was 0; in data set [2] it was 0; in data set [4], 0; in data set [24] it was 1; in data set [6] it was 4. Besides, the Activity in the data set with Mus musculus [7] is 0; in the data set on Mus musculus [8], 0; with Mus musculus [25] it was 1; in the data set with Mus musculus [10] it was 0; with Mus musculus [11], 0; with Mus musculus [12], 0. The Activity in the data set on Mus musculus [13] is given as 1; with Mus musculus [14] it was 0; in the data set on Rattus norvegicus [30], 25% of the animal protected; in the data set with Rattus norvegicus [31], 25% of the animal protected; in the data set with Rattus norvegicus [32], 25% of the animal protected; in the data set on Rattus norvegicus [33], 25% of the animal protected. Also, the Activity in the data set on Rattus norvegicus [34] is 25% of the animal protected; with Rattus norvegicus [35], 25% of the animal protected; in the data set with Mus musculus [17], 0; with Mus musculus [18], 0; with Mus musculus [19] it was 0; in the data set on Mus musculus [20], 0. For the same molecule, the “Anticonvulsant Activity” value in the data set on Rattus norvegicus [36] is given as 25% of the animals protected.
